# Experimental data collected from several papers.
# Read-out: enzyme activity
# Mode: inhibitor
# ABL1 E255K: Tyrosine-protein kinase ABL1 (ABL1, Homo sapiens, UniProt P00519, E255K)
# ABL1: Tyrosine-protein kinase ABL1 (ABL1, Homo sapiens, UniProt P00519)
# ABL1 Y253F: Tyrosine-protein kinase ABL1 (ABL1, Homo sapiens, UniProt P00519, Y253F)
SMILES,target,test,setting,inhibition [%]
O=C(CSc1nc2nccnc2c(=O)n1CCc1ccccc1)Nc1nccs1,ABL1 E255K,,10 µM,-1
COc1cc2nccc(Oc3ccc(NC(=O)c4c5n(n(-c6ccc(F)cc6)c4=O)CCCC5)cc3)c2cc1OC,ABL1,,0.1 µM,26
COc1cc2ncnc(Nc3ccc(Oc4ccccc4)c(C)c3C)c2cc1OC,ABL1,,1 µM,-4
CS(=O)(=O)Nc1cccc(-c2csc(NC(=O)CSc3nc4nccnc4c(=O)n3CCc3ccccc3)n2)c1,"Tyrosine-protein kinase ABL1 (ABL1, Homo sapiens, UniProt P00519, T315I)",,10 µM,-2
COc1cc(-c2cc(-c3ccc(N4CCNCC4)cc3)cnc2N)cc(OC)c1OC,ABL1 Y253F,,0.1 µM,83
CNc1cccc2cc(C(=O)Nc3ccc(C(=O)O)cc3)c(=O)[nH]c12,"Tyrosine-protein kinase ABL1 (ABL1, Homo sapiens, UniProt P00519, H396P)",,10 µM,1.9
CCOc1cc(-c2nncn2C)ccc1Nc1ncc2cc(C)nc(NCC(C)(C)C)c2n1,ABL1,FRET,1 µM,< 15
CN(C)C1CCN(CC#Cc2nn(C3CCCC3)c3nc(NCc4ccccc4)ncc23)C1 (centres unmarked),ABL1,FRET,1 µM,6
COc1cc2ncnc(Nc3ccc(Oc4ccccc4)cc3C)c2cc1OC,ABL1 Y253F,,1 µM,12
CNCc1ccc(-c2cc(-c3nc(-c4ccc(S(=O)(=O)C(C)C)cc4)cnc3N)on2)cc1,ABL1,,2 µM,34
CC/C(=N\NC(=O)NCc1cccc(O)c1)c1ccc(O)c(C)c1O,ABL1 E255K,,0.1 µM,-3.4
CNC(=O)c1cc2c(Oc3ccc(NC(=O)C4(C(=O)Nc5ccc(F)cc5)CC4)cc3)ccnc2cc1OC,ABL1,radiometric,1 µM,70
C=CC(=O)Nc1cc(Nc2nccc(Nc3cc(Cl)c(F)cc3C(C)(C)O)n2)c(OC)cc1N1CC[C@@H](N(C)C)C1,ABL1,,1 µM,6
CCCS(=O)(=O)Nc1ccc(F)c(C(=O)c2c[nH]c3ncc(-c4ccc(Cl)cc4)cc23)c1F,ABL1,,1 µM,< 20
